Bioassay records as filed in PubChem.
AP complement: alternative complement pathway inhibitors, primary screen, biochemical, ELISA, human serum, orthogonally pooled compounds | actives 0.08% (n = 62,000) | LPS-coated ELISA, C3 deposition; tested in compound mixtures | AID 1235, 2008 | inhibition, % at 5 µM;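 active = inhibition above 30% in each of the two pooled mixtures holding the compound, so the lower value exceeds 30%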;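 note: 0% = serum in Mg-EGTA without compound and 100% = EDTA serum blank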
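Test system – human serum alternative complement pathway, C3 deposition on LPS-coated wells · Buffer or medium – diluted human serum in Mg2+-EGTA GVB++ · Compound dosing – 5 µM each compound, pools of ten, 50 µM per pool · Schedule – 1 h serum-compound exposure at 37 °C · Measured by – Anti-C3 ELISA, OD 450 nm · Read-out basis – percent inhibition of C3 deposition onto LPS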
tolC growth inh: growth inhibitors of E. coli tolC mutant, primary screen, strain BW25113 ΔtolC::kan, 384-well. actives 2.2% (n = 65,000). OD615. growth inhibition, % at 10 µM (by protocol);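 active = growth inhibition at or above a cutoff equal to the mean over every tested compound plus 3 SD, cut at about 60% in these data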;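 note: growth measured after 20 h incubation at 37 °C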
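Signal: optical density read at 615 nm; Assay system: E. coli ΔtolC::kan strain BW25113; Times: 20 h incubation with compound, 37 °C; Dosing: 10 µM final, single dose.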
E coli WT exp: growth inhibitors of wild-type E. coli, primary screen, strain BW25113, expanded library, OD600 | OD600 absorbance | growth inhibition, % at 100 µM | actives 0.15% (n = 98,000);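 active = growth inhibition above about 50% at one test dose, limit read from the data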;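 note: growth measured after 20 h incubation at 37 °C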
HePTP inh: inhibitors of human HePTP phosphatase, primary screen, biochemical, absorbance, leukemia target; Tyrosine-protein phosphatase non-receptor type 7 (Homo sapiens), P35236; recombinant HePTP phosphatase activity, OD absorbance; inhibition, % at 20 µM; actives 0.64% (n = 110,000); in the data active = inhibition above about 50%;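 note: plate controls were vehicle for no effect and reference inhibitor for full effect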
Target sequence (P35236 whole entry, looked up): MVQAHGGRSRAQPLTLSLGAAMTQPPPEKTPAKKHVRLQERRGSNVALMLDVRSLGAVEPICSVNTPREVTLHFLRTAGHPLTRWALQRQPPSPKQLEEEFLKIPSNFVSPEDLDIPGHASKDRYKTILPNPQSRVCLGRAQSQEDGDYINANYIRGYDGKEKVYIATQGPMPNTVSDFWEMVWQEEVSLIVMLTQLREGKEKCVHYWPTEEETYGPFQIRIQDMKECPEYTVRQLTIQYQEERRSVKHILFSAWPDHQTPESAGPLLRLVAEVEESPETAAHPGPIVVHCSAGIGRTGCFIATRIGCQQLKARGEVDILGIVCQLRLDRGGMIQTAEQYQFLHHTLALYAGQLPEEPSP
PLAP activator: PLAP enzyme activators, biochemical, luminescence, HTS; actives 1.2% (n = 96,000); Alkaline phosphatase, placental type (Homo sapiens), P05187; AID 696, 2007; purified PLAP enzyme, luminescent substrate read-out; stronger effect = higher value; activation fold at 20 µM; in the data active = activation fold above about 2
Numbers without * were called inactive; x = no result given. This is a sample that favours compounds with a hit; in the whole collection about 2.3% have one here.

SMILES	AP complement	tolC growth inh	E coli WT exp	HePTP inh	PLAP activator
C(=C\c1ccco1)/C=N/Nc1nnc2c(n1)[nH]c1ccccc12	x	x	x	6	x
CC(C)(C)c1ccc2c(c1)C(=O)NC2=O	x	x	x	-1	x
O=C1C2C3C=CC(C4CC34)C2C(=O)N1N=Cc1ccccc1Cl (centres undefined)	x	x	x	-9	x
CC(C)(C)c1ccc(Cn2nnc3c(=O)[nH]c(C4CCCN(C(=O)Cc5cccs5)C4)nc32)cc1 (centres undefined)	11	88*	-4	5	1.4
Cc1cc(C)nc(/N=C(/N)Nc2ccccc2C(F)(F)F)n1	x	x	x	1	x
O=C(COc1c(F)c(F)c(C(F)(F)F)c(F)c1F)Nc1ccc(N2CCOCC2)c(Cl)c1	-3	100*	-21	18	1.1
O=C(c1ccc(Br)o1)N1CCN(c2ccc(Cl)cc2)CC1	x	x	x	9	x
O=C(CSc1nc2ccc(N3C(=O)c4ccccc4C3=O)cc2s1)Nc1cccc([N+](=O)[O-])c1	x	x	x	80*	x
c1ccc(-n2nnnc2Oc2cccc3cccnc23)cc1	13	91*	1	10	1.2
CCCOC(=O)c1ccc(NC(=O)c2cc(I)ccc2Cl)cc1	x	x	x	-2	x
COc1ccc(OC)c(N(CC(=O)Nc2cccnc2)S(=O)(=O)c2ccccc2)c1	x	x	-7	x	2.2*
CCOc1ccc(-c2nc(-c3ccc(F)cc3)no2)cc1	x	x	x	12	x
CCCOc1nc2c(c(=O)n(C)c(=O)n2C)n1Cc1cccc2ccccc12	20	65*	-6	4	1.6
O=C(c1ccccc1)c1nc[nH]c1C(=O)Nc1ccccn1	-9	-14	2	-6	2.2*
O=C1NC(=S)NC(=O)C1=Cc1cc(Br)c(Sc2ccc(Cl)cc2)o1	x	x	x	76*	x
COCCCNC(=S)NNC(=O)c1cccnc1	x	x	-8	x	2.7*
COc1ccc2[nH]c3c(NCCN(C(C)C)C(C)C)ncnc3c2c1	-25	-6	12	-2	1.5
N#CC1=C(S)N=C(N)C(c2nc(-c3ccccc3)cs2)C12CCCC2 (centres undefined)	x	x	-12	x	2.5*
CCOc1cc(/C=C2/SC(=S)NC2=O)cc(Cl)c1OCc1ccc(Cl)cc1Cl	x	x	x	84*	x
COc1ccccc1N1CCN(C(=O)c2cc(-c3ccc(C)cc3)on2)CC1	-2	86*	-12	6	1.3
CC(=O)NC1=NC(=O)/C(=C/c2cc(C)n(-c3ccc(NC(C)=O)cc3)c2C)S1	x	x	x	-2	x
CCC1CCCCN1S(=O)(=O)c1ccc(C(=O)Nc2nnc(-c3ccccc3Cl)o2)cc1 (centres undefined)	15	100*	-2	12	x
CCn1c(-c2ccc3[nH]c(C)c(C)c3c2)n[nH]c1=S	0	9	1	6	2.1*
C=CCn1c(N)c(C(=O)NCC2CCCO2)c2nc3ccccc3nc21 (centres undefined)	6	12	4	9	1.6
Cc1ccccc1CN(c1ccc(C(=O)Nc2cccnc2)cc1)S(C)(=O)=O	x	x	3	x	2.2*
SMILES	AP complement	tolC growth inh	E coli WT exp	HePTP inh	PLAP activator
CC1=CC(C)(C)N(C(=S)NC(=O)c2ccccc2)c2ccccc21	x	x	x	0	x
Cc1onc(-c2ccccc2)c1C(=O)Nc1nnc(COc2ccc(Cl)cc2)s1	25	80*	-6	7	1.7
c1cnc2c(OCc3nc4ccccc4[nH]3)cccc2c1	15	37	2	14	2.1*
CCOc1ccc(NS(=O)(=O)c2ccc3[nH]cc(C(=O)NC(C)CC)c(=O)c3c2)cc1 (centres undefined)	2	100*	-1	-11	x
Cc1ccc(C2=NNC(c3ccc(Cl)cc3)S2)cc1 (centres undefined)	x	x	x	6	x
O=C(/C=C/c1cccs1)Nc1nc(-c2cccs2)cs1	x	x	x	4	x
COc1cccc(NC(=O)c2c(Cl)cccc2Cl)c1	x	x	x	7	x
Cc1cc(=O)[nH]c(Nc2nc(C)c3cccc(C)c3n2)n1	x	x	x	11	x
Cc1cc(C)nc(-n2nc(C)cc2Nc2ccccc2)n1	3	76*	2	7	1.5
COc1ccc(NC(=O)c2cc3n(n2)C(C(F)(F)F)CC(c2ccc4c(c2)OCO4)N3)cc1OC (centres undefined)	14	43	-14	1	x
COc1ccc(/C=C(/C#N)C(N)=O)cc1O	x	x	x	-2	x
Cc1ccc(C)n1-c1ccc(Cl)cc1C(=O)O	x	x	x	102*	x
CCOc1ccc(OCC)c(NC(=O)C2CCCN(S(=O)(=O)c3c(C)n[nH]c3C)C2)c1 (centres undefined)	28	4	-4	4	2*
COc1ccc(CNc2nc3c(c(=O)n(Cc4ccc(F)cc4)c(=O)n3C)n2C)cc1	3	71*	10	7	0.9
Cc1cc(C(F)(F)F)nn1CC(=O)NNC(=S)NCC(C)C	x	x	7	x	2.6*
Cc1ccc2c(CC(=O)OCc3nc(N)nc(Nc4ccccc4C)n3)coc2c1	21	72*	3	2	0.9
Cc1ccc(C)c(Nc2ncnc3nc[nH]c23)c1	11	-6	7	-2	2.4*
COC(=O)c1cc(CSc2nc3ccc(C)cc3[nH]2)oc1C	-5	73*	x	1	1.5
COc1ccccc1N1C(=O)C(=Cc2cccn2C)C(=O)NC1=S	x	x	x	102*	x
COc1ccc(-c2cc3nc4c(c(N5CCC6(CC5)OCCO6)n3n2)CCCC4)cc1	15	65*	x	-11	x
O=S(=O)(c1ccc2nc(Cc3ccccc3)[nH]c2c1)N1CCOCC1	6	13	2	-6	2.2*
COC(=O)c1cc2c(C)nn(-c3ccccc3)c2s1	0	5	4	1	0.9
CCc1ccc(C(C)NC(=O)c2ccccc2)cc1 (centres undefined)	x	x	x	-5	x
COc1cc(NC(=O)/C=C/c2ccc(C)cc2)c(OC)cc1Cl	x	x	x	1	x
NS(=O)(=O)c1ccc(NC(=O)c2c(Cl)cccc2Cl)cc1	x	x	x	104*	x
SMILES	AP complement	tolC growth inh	E coli WT exp	HePTP inh	PLAP activator
N#C/C(=C/c1ccc(O)cc1)C(=O)Nc1cccc(Br)c1	x	x	x	2	x
COc1ccc(NC(=O)c2ccc(F)cc2)cc1Cl	x	x	x	-16	x
O=C(Nc1ccccc1)NC1(C(=O)NCCCN2CCOCC2)CCCCC1	0	-20	7	15	1.4
CCN(CC)CCCN1CC(O)=C(c2nc3ccccc3s2)C1=N	x	x	5	x	2.2*
CC(C)CNC(=O)CN(C1CCCCC1)S(=O)(=O)c1ccccc1	20	-2	-2	-1	1.5
COc1cc(C2OCC3(CCC4(COC(c5ccc(O)c(OC)c5)OC4)C3=O)CO2)ccc1O (centres undefined)	x	x	x	4	x
Cc1sc(/N=C/c2cc(Br)ccc2O)c(C#N)c1C	x	x	x	-3	x
CCOc1ccc(C(=O)Nc2ccc3oc(-c4ccccc4F)nc3c2)cc1Cl	x	x	x	3	x
CCC(C(=O)N1CCN(c2cccc(Cl)c2)CC1)c1ccccc1 (centres undefined)	5	100*	-6	3	1.1
O=C(Cn1c2c(c(-c3ccccc3)cc1=O)CCCC2)N1CCCCCC1	8	100*	x	2	x
